Reference: ChEMBL document CHEMBL4038284, “Synthesis of novel quinoline-based 4,5-dihydro-1H-pyrazoles as potential anticancer, antifungal, antibacterial and antiprotozoal agents” (Eur J Med Chem, 2017)
Converted amounts (≈) assume the structure as drawn.

Experiments:
[1] = tested on: Klebsiella pneumoniae; experiment: Antibacterial activity against ESBL positive Klebsiella pneumoniae ATCC 700603 after 24 hrs by resazurin dye based microdilution assay; type: functional; settings: Klebsiella pneumoniae, 700603, 24 h
Method in brief: (§1)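 MIC taken as the lowest concentration giving visible inhibition and/or by resazurin (1 mg/mL). Gentamicin was the control. Run in duplicate, repeated at least three times.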

[2] = tested on: Klebsiella pneumoniae; experiment: Antibacterial activity against carbapenemase positive Klebsiella pneumoniae BAA 1705 after 24 hrs by resazurin dye based microdilution assay; type: functional; settings: BAA 1705, 24 h; method in brief: as §1
[3] = tested on: Leishmania panamensis; experiment: Antileshmanial activity against EpiR/GFP fused Leishmania panamensis MHOM/CO/87/UA140 intracellular amastigotes infected in human […] cells after 72 hrs by flow cytometric method; type: functional, cell-based; settings: MHOM/CO/87/UA140, 72 h
Method in brief: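 PMA-treated U-937 cells (3 × 10^5 cells/mL) infected with stationary-phase GFP L. panamensis promastigotes (15:1), 3 h at 34 °C, then washed. After 24 h, compounds added at 50, 12.5, 3.125 and 0.78 µg/mL for 72 h at 37 °C. EC50 by Probit; triplicate, two experiments.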

[4] = tested on: Candida albicans; experiment: Antifungal activity against Candida albicans ATCC 10231 incubated for 48 hrs under dark condition by broth microdilution method; type: functional; settings: ATCC 10231, 48 h
Method in brief: (§2)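 CLSI M27-A3 broth microdilution in RPMI-1640, DMSO ≤1%, compounds at 250-0.98 µg/mL final. Inoculum 1-5 × 10^3 CFU/mL. Incubated 48 h at 30 °C in a moist dark chamber, read at OD405. MIC80 and MIC50 taken from % inhibition dose-response curves (mean ± SEM, triplicate). Amphotericin B was the positive control.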

[5] = tested on: Cryptococcus neoformans; experiment: Antifungal activity against Cryptococcus neoformans ATCC 32264 incubated for 48 hrs under dark condition by broth microdilution method; type: functional; settings: ATCC 32264, 48 h; method in brief: as §2
[6] = tested on: Candida albicans; experiment: Growth inhibition of Candida albicans ATCC 10231 at 250 ug/ml incubated for 48 hrs under dark condition by broth microdilution method relative to control; type: functional; settings: ATCC 10231, 48 h, read-out: GI
Method in brief: (§3)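 CLSI M27-A3 broth microdilution in RPMI-1640, DMSO ≤1%. Inoculum 1-5 × 10^3 CFU/mL. Incubated 48 h at 30 °C, dark. % inhibition = 100 − (OD405 test − sterility control)/(OD405 growth control − sterility control), with growth and sterility control wells. Triplicate.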

[7] = tested on: Candida albicans; experiment: Growth inhibition of Candida albicans ATCC 10231 at 125 ug/ml incubated for 48 hrs under dark condition by broth microdilution method relative to control; type: functional; settings: ATCC 10231, 48 h, read-out: GI; method in brief: as §3
[8] = tested on: Candida albicans; experiment: Growth inhibition of Candida albicans ATCC 10231 at 62.5 ug/ml incubated for 48 hrs under dark condition by broth microdilution method relative to control; type: functional; settings: ATCC 10231, 48 h, read-out: GI; method in brief: as §3
[9] = tested on: Candida albicans; experiment: Growth inhibition of Candida albicans ATCC 10231 at 31.25 ug/ml incubated for 48 hrs under dark condition by broth microdilution method relative to control; type: functional; settings: ATCC 10231, 48 h, read-out: GI; method in brief: as §3
[10] = tested on: Candida albicans; experiment: Growth inhibition of Candida albicans ATCC 10231 at 15.62 ug/ml incubated for 48 hrs under dark condition by broth microdilution method relative to control; type: functional; settings: ATCC 10231, 48 h, read-out: GI; method in brief: as §3
[11] = tested on: Candida albicans; experiment: Growth inhibition of Candida albicans ATCC 10231 at 7.8 ug/ml incubated for 48 hrs under dark condition by broth microdilution method relative to control; type: functional; settings: ATCC 10231, 48 h, read-out: GI; method in brief: as §3
[12] = tested on: Candida albicans; experiment: Growth inhibition of Candida albicans ATCC 10231 at 3.4 ug/ml incubated for 48 hrs under dark condition by broth microdilution method relative to control; type: functional; settings: ATCC 10231, 48 h, read-out: GI
[13] = tested on: Cryptococcus neoformans; experiment: Growth inhibition of Cryptococcus neoformans ATCC 32264 at 250 ug/ml incubated for 48 hrs under dark condition by broth microdilution method relative to control; type: functional; settings: ATCC 32264, 48 h, read-out: GI; method in brief: as §3
[14] = tested on: Cryptococcus neoformans; experiment: Growth inhibition of Cryptococcus neoformans ATCC 32264 at 125 ug/ml incubated for 48 hrs under dark condition by broth microdilution method relative to control; type: functional; settings: ATCC 32264, 48 h, read-out: GI; method in brief: as §3
[15] = tested on: Cryptococcus neoformans; experiment: Growth inhibition of Cryptococcus neoformans ATCC 32264 at 62.5 ug/ml incubated for 48 hrs under dark condition by broth microdilution method relative to control; type: functional; settings: ATCC 32264, 48 h, read-out: GI; method in brief: as §3
[16] = tested on: Cryptococcus neoformans; experiment: Growth inhibition of Cryptococcus neoformans ATCC 32264 at 31.25 ug/ml incubated for 48 hrs under dark condition by broth microdilution method relative to control; type: functional; settings: ATCC 32264, 48 h, read-out: GI; method in brief: as §3
[17] = tested on: Cryptococcus neoformans; experiment: Growth inhibition of Cryptococcus neoformans ATCC 32264 at 15.62 ug/ml incubated for 48 hrs under dark condition by broth microdilution method relative to control; type: functional; settings: ATCC 32264, 48 h, read-out: GI; method in brief: as §3
[18] = tested on: Cryptococcus neoformans; experiment: Growth inhibition of Cryptococcus neoformans ATCC 32264 at 7.8 ug/ml incubated for 48 hrs under dark condition by broth microdilution method relative to control; type: functional; settings: ATCC 32264, 48 h, read-out: GI; method in brief: as §3
[19] = tested on: Cryptococcus neoformans; experiment: Growth inhibition of Cryptococcus neoformans ATCC 32264 at 3.4 ug/ml incubated for 48 hrs under dark condition by broth microdilution method relative to control; type: functional; settings: ATCC 32264, 48 h, read-out: GI
[20] = tested on: Staphylococcus aureus; experiment: Antibacterial activity against methicillin-sensitive Staphylococcus aureus ATCC 25923 after 24 hrs by resazurin dye based microdilution assay; type: functional; settings: ATCC 25923, 24 h; method in brief: as §1
[21] = tested on: Staphylococcus aureus; experiment: Antibacterial activity against methicillin-resistant Staphylococcus aureus ATCC 43300 after 24 hrs by resazurin dye based microdilution assay; type: functional; settings: ATCC 43300, 24 h
Method in brief: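 Broth microdilution in Mueller Hinton broth, inoculum 5 × 10^5 – 8 × 10^5. Compound stocks diluted in MHB with 5% DMSO and 0.1% Tween 80. Incubation 24 h at 35-37 °C. MIC is the lowest concentration with visible growth inhibition and/or by resazurin (1 mg/mL) read-out. Gentamicin as control. Run in duplicate, replicated at least three times.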

[22] = tested on: Staphylococcus aureus; experiment: Antibacterial activity against vancomycin-intermediate Staphylococcus aureus after 24 hrs by resazurin dye based microdilution assay; type: functional; method in brief: as §1
[23] = tested on: Escherichia coli; experiment: Antibacterial activity against Escherichia coli ATCC 25922 after 24 hrs by resazurin dye based microdilution assay; type: functional; settings: ATCC 25922, 24 h; method in brief: as §1
[24] = tested on: Pseudomonas aeruginosa; experiment: Antibacterial activity against Pseudomonas aeruginosa ATCC 27853 after 24 hrs by resazurin dye based microdilution assay; type: functional; settings: ATCC 27853, 24 h; method in brief: as §1
[25] = tested on: Neisseria gonorrhoeae; experiment: Antibacterial activity against beta lactamase positive Neisseria gonorrhoeae ATCC 31426 by oxidase test; type: functional
Method in brief: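 Agar dilution MIC on GC agar with 1% isovitalex containing increasing compound concentrations. Plates inoculated with about 1×10^4 CFU (5 µL). MIC is the lowest concentration that inhibited growth, with growth confirmed by oxidase test. Run in duplicate, repeated at least three times.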

[26] = tested on: Plasmodium falciparum; experiment: Antiplasmodial activity against chloroquine-sensitive Plasmodium falciparum 3D7 assessed as reduction in parasitic LDH activity after 48 hrs by Malstat reagent based […] method; type: functional; settings: 3D7, 48 h
Method in brief: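 Unsynchronized P. falciparum 3D7 at 0.5% parasitemia and 1% hematocrit in RPMI with 3% Albumax II. Exposed to 100, 25, 6.25 and 1.56 µg/mL for 48 h at 37 °C under 90% N2/5% CO2/5% O2. After three freeze-thaw cycles, LDH measured with Malstat and NBT/PES, 1 h in the dark, read at 650 nm. IC50 by Probit; triplicate, ≥2 experiments.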

[27] = tested on: U-937; experiment: Cytotoxicity against human U937 cells after 72 hrs by MTT assay; type: cell-based; settings: u-937, 72 h
Method in brief: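 Exponentially growing U-937 at 1 × 10^5 cells/mL in RPMI-1640 with 10% FBS were exposed to 200, 50, 12.5 and 3.125 µg/mL for 72 h at 37 °C, 5% CO2. MTT for 3 h, stopped with isopropanol/SDS, formazan read at 570 nm, blank-corrected. LC50 by Probit from % viability against untreated cells. Triplicate, at least two independent experiments.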

[28] = tested on: Trypanosoma cruzi; experiment: Antitrypanosomal activity against Trypanosoma cruzi Tulahuen intracellular amastigote harboring LacZ infected in human U937 cells after 72 hrs by CPRG/Nonidet reagent based spectrophotometric method; type: functional, cell-based; settings: U-937, 72 h
Method in brief: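 U-937 cells at 2.5 × 10^5 cells/mL in RPMI-1640 with 10% serum and 0.1 µg/mL PMA were infected with β-galactosidase-transfected Tulahuen epimastigotes at 5 parasites per cell. Infected cells were exposed to 50, 12.5, 3.125 and 0.78 µg/mL for 72 h. CPRG (100 uM) and 0.1% Nonidet P-40 were added for 3 h, read at 570 nm. EC50 by Probit. Triplicate, at least two experiments; benznidazole as reference.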

Compound	MIC [1] [µg/mL]	MIC [2] [µg/mL]	EC50 [3] [µg/mL]	MIC50 [4] [µg/mL]	MIC80 [4] [µg/mL]	MIC50 [5] [µg/mL]	MIC80 [5] [µg/mL]	inhibition of growth at 250 µg/mL [6] [%]	inhibition of growth at 125 µg/mL [7] [%]	inhibition of growth at 62.5 µg/mL [8] [%]	inhibition of growth at 31.25 µg/mL [9] [%]	inhibition of growth at 15.62 µg/mL [10] [%]	inhibition of growth at 7.8 µg/mL [11] [%]	inhibition of growth at 3.4 µg/mL [12] [%]	inhibition of growth at 250 µg/mL [13] [%]	inhibition of growth at 125 µg/mL [14] [%]	inhibition of growth at 62.5 µg/mL [15] [%]	inhibition of growth at 31.25 µg/mL [16] [%]	inhibition of growth at 15.62 µg/mL [17] [%]	inhibition of growth at 7.8 µg/mL [18] [%]	other results
O=C(/C=C/c1cccc(Nc2ccnc3cc(Cl)ccc23)c1)c1ccc(Br)cc1	> 1000	> 1000	0.88 (≈ 1.9 µM)	250 (≈ 539 µM)	≥ 250	125 (≈ 270 µM)	250 (≈ 539 µM)	58	47.7	35.3	28.9	32	21.1	15.8	100	70.6	47.9	46.4	44.5	35.1	inhibition of growth at 3.4 µg/mL [19]: 34.9%; MIC [20]: > 1000 µg/mL; MIC [21]: > 1000 µg/mL; MIC [22]: > 1000 µg/mL; MIC [23]: > 1000 µg/mL; MIC [24]: > 1000 µg/mL; MIC [25]: > 1000 µg/mL; EC50 [26]: 10.3 µg/mL (≈ 22.3 µM); LC50 [27]: 0.7 µg/mL (≈ 1.51 µM); EC50 [28]: 1.35 µg/mL (≈ 2.91 µM)
O=CN1N=C(c2ccc(Br)cc2)CC1c1cccc(Nc2ccnc3cc(Cl)ccc23)c1 (stereo not given)	> 1000	> 1000	2.41 (≈ 4.76 µM)	250 (≈ 494 µM)	≥ 250	62.5 (≈ 124 µM)	250 (≈ 494 µM)	58.7	31.4	25.3	19.2	13	8.36	5.76	100	60.9	53.5	44.5	44.2	39.1	inhibition of growth at 3.4 µg/mL [19]: 24.2%; MIC [20]: > 1000 µg/mL; MIC [21]: > 1000 µg/mL; MIC [22]: > 1000 µg/mL; MIC [23]: > 1000 µg/mL; MIC [24]: > 1000 µg/mL; MIC [25]: > 1000 µg/mL; EC50 [26]: 15.7 µg/mL (≈ 31 µM); LC50 [27]: 0.6 µg/mL (≈ 1.19 µM); EC50 [28]: 1.24 µg/mL (≈ 2.45 µM)
